Assay results taken from PubChem BioAssay.
The source made the active and inactive calls.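 Rule for the calls, unless noted: active = visually confirmed hit in the image check and inhibition above 20%; inconclusive = visually confirmed hit but inhibition not above 20%; inactive = no visual hit in the image check.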

How the values were obtained:
[1] = inhibitors of TNFa-induced NFkB p65 translocation, primary screen, imaging, HUVEC, MLSMR starter and 10KST1 sets (AID 438;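 active = inhibition above 20% together with a positive visual image hit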;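 note: compound added about 3h40 before a 20 min TNFalpha stimulation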;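 for inhibition: signal is the nuclear over cytoplasmic p65 intensity ratio per well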); details: HUVEC TNFa-induced p65 nuclear translocation; cell count: measured here: nuclei count (cytotoxicity indicator), at 2.08 µM; inhibition: at 2 µM, stronger effect = higher value, 0% TNFa-plus-vehicle, 100% no-TNFa wells
[2] = endothelial E-selectin expression blockers – imaging, HUVEC, immunofluorescence, MLSMR starter and 10KST1 sets, primary screen (AID 487); details: HUVEC TNFalpha-induced E-selectin immunofluorescence imaging, at 2 µM; inhibition: stronger effect = higher value; nuclei count: measured here: cell number, toxicity;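 for inhibition: signal is fraction of cell area covered by stained E-selectin grains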;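 for nuclei count: 100% = median nuclei count of all wells on the same plate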
[3] = Primary imaging screen for DUSP6 inhibitors that restore phospho-Erk in transfected HeLa cells, chemical complementation (AID 609;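 active = compounds giving at least 50% inhibition in the cell-based MKP-3 phosphatase rescue imaging test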;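 for inhibition: phospho-Erk level distribution per well compared with pooled transfected vehicle control wells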); details: HeLa MKP-3 transfected, phospho-Erk imaging KS statistic, at 10 µM, cells stimulated with TPA for 15 min
[4] = target: Dual specificity protein phosphatase 6 (Homo sapiens) (UniProt Q16828); experiment: as above; details: HeLa MKP-3 transfected, phospho-Erk imaging KS statistic; at 10 µM; stronger effect = higher value; cells stimulated with TPA for 15 min
Chain of Dual specificity protein phosphatase 6 (Homo sapiens) (Q16828 whole entry, looked up): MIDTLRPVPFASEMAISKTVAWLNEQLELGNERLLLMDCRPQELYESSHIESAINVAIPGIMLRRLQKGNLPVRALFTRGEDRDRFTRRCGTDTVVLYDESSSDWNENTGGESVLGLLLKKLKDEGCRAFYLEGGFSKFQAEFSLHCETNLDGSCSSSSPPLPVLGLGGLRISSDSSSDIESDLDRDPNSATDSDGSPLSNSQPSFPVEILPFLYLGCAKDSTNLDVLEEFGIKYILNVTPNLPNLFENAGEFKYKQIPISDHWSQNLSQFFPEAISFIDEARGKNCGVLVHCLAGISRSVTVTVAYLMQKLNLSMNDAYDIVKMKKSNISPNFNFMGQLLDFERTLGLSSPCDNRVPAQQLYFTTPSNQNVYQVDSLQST

[5] = target: Voltage-gated potassium channel subunit beta-2 (Rattus norvegicus) (UniProt P62483); experiment: inhibitors of rat Kvbeta2 reductase activity – biochemical, NADPH fluorescence, primary screen (AID 622;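 active = fluorescence slope higher than the sample average by over 3 SD, cut at about -0.22 in these data, passing the limit was not always enough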;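 note: slope of raw intensity against log time taken from 70 to 1610 s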); details: recombinant KvBeta, 4-cyanobenzaldehyde reduction, at 10 µM, stronger effect = higher value
Chain of Voltage-gated potassium channel subunit beta-2 (Rattus norvegicus) (P62483 whole entry, looked up): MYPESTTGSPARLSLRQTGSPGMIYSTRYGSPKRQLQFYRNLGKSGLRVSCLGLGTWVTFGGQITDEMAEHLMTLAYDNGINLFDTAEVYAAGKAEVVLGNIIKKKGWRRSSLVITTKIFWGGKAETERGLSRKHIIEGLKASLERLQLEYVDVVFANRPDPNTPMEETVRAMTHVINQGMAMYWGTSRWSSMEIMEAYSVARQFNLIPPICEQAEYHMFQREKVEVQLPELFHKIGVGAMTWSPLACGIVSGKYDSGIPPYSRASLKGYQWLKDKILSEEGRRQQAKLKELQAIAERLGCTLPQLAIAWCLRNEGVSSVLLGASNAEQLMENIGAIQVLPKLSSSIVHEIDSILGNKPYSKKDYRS

[6] = target: Voltage-gated potassium channel subunit beta-2 (Rattus norvegicus) (UniProt P62483); experiment: enhancers of rat Kvbeta2 NADPH turnover – biochemical, NADPH fluorescence, primary screen (AID 623;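 active = NADPH fluorescence slope more negative than the mean of all samples by about 3 SD, 99.7% confidence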;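 note: fluorescence intensity change per second fitted from 20 to 320 s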); details: Recombinant KvBeta, NADPH fluorescence decrease slope, 10 min; at 10 µM; stronger effect = lower value
[7] = target: Alpha-2C adrenergic receptor (Homo sapiens) (UniProt P18825); experiment: compounds altering alpha2C-coupled GIRK flux – cell-based, HEK293 alpha2C/GIRK1/2, thallium flux, primary screen (AID 624;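 active = fluorescence slope after compound addition differing from the mean of all screened samples at 99.7% confidence, in either direction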;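 note: slope of fluorescence ratio to pre-addition baseline per second over 15 to 24 s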); details: thallium flux BTC fluorescence, at 10 µM, actives lie on both sides
Chain of Alpha-2C adrenergic receptor (Homo sapiens) (P18825 whole entry, looked up): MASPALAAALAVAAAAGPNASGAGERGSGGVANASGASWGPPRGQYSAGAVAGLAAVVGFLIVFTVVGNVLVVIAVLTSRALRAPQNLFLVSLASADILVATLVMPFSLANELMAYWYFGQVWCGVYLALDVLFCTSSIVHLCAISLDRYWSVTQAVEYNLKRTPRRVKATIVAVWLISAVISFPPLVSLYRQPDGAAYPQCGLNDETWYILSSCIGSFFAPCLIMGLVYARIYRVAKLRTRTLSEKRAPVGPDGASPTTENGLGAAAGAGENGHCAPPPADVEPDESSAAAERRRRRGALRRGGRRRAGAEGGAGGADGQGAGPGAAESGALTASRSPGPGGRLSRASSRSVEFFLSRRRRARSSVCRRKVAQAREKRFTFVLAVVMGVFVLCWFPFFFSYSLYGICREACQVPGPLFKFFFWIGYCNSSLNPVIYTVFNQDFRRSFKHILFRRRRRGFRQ

[8] = inhibitors of larval lipid processing in zebrafish, primary screen, whole organism, PED6 fluorescence, gall bladder and intestine (AID 686;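 active = a full or partial loss of lipid-probe fluorescence in the fish gall bladder, intestine or both, judged by eye; inactive = no fluorescence loss, or compound toxic to the fish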;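 note: larvae 5 to 7 days old with five fish per well; signal comes from phospholipase A2 cleavage of quenched PED6 carried via bile; overnight exposure to compound and PED6 before scoring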); details: Zebrafish larvae PED6 lipid processing, fluorescence scoring; screened at 20 µM (by protocol)
In short: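 Test system – live zebrafish larvae aged 5-7 days, whole organism · Buffer or medium – E3 fish medium · Reagent – quenched phospholipase substrate PED6, 100 nM final, ingested by larvae · Doses – 20 µM single dose · Incubation – overnight compound and PED6 incubation · Technique – visual fluorescence microscopy scoring of gall bladder, gut · Read-out basis – visual per-well fluorescence inhibition score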

[9] = loss of swimming-algae plug formation – whole organism, Chlamydomonas reinhardtii, WT vs cilia-less mutant, absorbance, 96-well, primary screen (AID 463189;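 active = inhibition at or above 50% relative to wild type and mutant plate controls; inactive = inhibition below 50%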;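 note: 0% = wild type cc124 cells in DMSO and 100% = ciliumless bld1 mutant cells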); details: Chlamydomonas reinhardtii gravitaxis, OD600 absorbance, 2 days; at 10 µM; stronger effect = higher value
[10] = measured here: cell density z-score
[11] = measured here: nuclear c-Myc green intensity z-score
[12] = measured here: nuclear pErk red intensity z-score, stronger effect = higher value

SMILES | cell count [1] | inhibition [1] | inhibition [2] | nuclei count [2] [%] | z-score [3, 10] | z-score [3, 11] | z-score [3, 12] | inhibition [4] | fluorescence slope [5] | NADPH fluorescence slope [6] | slope [7] | outcome [8] | inhibition [9]
NS(=O)(=O)c1ccc(-c2ccc(C=NC3CCS(=O)(=O)C3)o2)cc1 (stereo unspecified) | 576 | 0.1% (inactive) | -53.9% (inactive) | 94 | -1.97 | 0.0247 | 1.53 | -4.7% (inactive) | -0.59 (inactive) | -5.6e-05 (inactive) | 0.00467 (inactive) | inactive | -10.3% (inactive)
CCOc1ccc(C2=Nn3c(nnc3-c3ccccn3)SC2)cc1 | 493 | 1.1% (inactive) | -197% (inactive) | 107 | 1.13 | -0.317 | 0.587 | -13.3% (inactive) | -0.467 (inactive) | -3.6e-05 (inactive) | 0.00617 (inactive) | inactive | 0.114% (inactive)
Cn1c(OCc2ccc3c(c2)OCO3)nc2c1c(=O)n(Cc1cccc(Cl)c1)c(=O)n2C | 646 | 5.7% (inactive) | -35.9% (inactive) | 149 | -0.768 | 0.366 | 0.018 | 9.61% (inactive) | -0.484 (inactive) | -0.000102 (inactive) | 0.00957 (inactive) | inactive | 4.63% (inactive)
COc1cc2c(C(=O)N3CCN(c4ccccc4)CC3)c(C)oc2cc1Br | 539 | -0.9% (inactive) | -65.1% (inactive) | 139 | 1.72 | -0.592 | -0.944 | 10.5% (inactive) | -0.532 (inactive) | -2.7e-05 (inactive) | 0.00643 (inactive) | inactive | 1.23% (inactive)
Cn1ncc(N=Cc2ccccc2)c1C(N)=O | 599 | 2.9% (inactive) | -32.8% (inactive) | 138 | -2.18 | 0.507 | 1.65 | 18.6% (inactive) | -0.54 (inactive) | -8.2e-05 (inactive) | 0.00589 (inactive) | inactive | -3.53% (inactive)
Nc1ncnc2nc(SCc3ccccc3)[nH]c12 | 352 | 2.1% (inactive) | -52.6% (inactive) | 152 | -0.893 | 1.92 | 0.814 | -7.01% (inactive) | -0.432 (inactive) | -0.00013 (inactive) | 0.00504 (inactive) | inactive | 8.96% (inactive)
C=CCn1c(=S)[nH]c2nc3c(cc2c1=O)CCCC3 | 546 | -1% (inactive) | -44.7% (inactive) | 112 | -0.436 | 2.14 | 0.929 | -7.28% (inactive) | -0.428 (inactive) | 4.7e-06 (inactive) | 0.0129 (inactive) | inactive | -0.142% (inactive)
CCCc1nn(C)c2c1C(c1cccnc1)C(C#N)=C(N)O2 (stereo unspecified) | 521 | -5.3% (inactive) | -50.3% (inactive) | 183 | 0.834 | 0.991 | -0.817 | 9.61% (inactive) | -0.274 (inactive) | 4.2e-08 (inactive) | 0.00487 (inactive) | inactive | 14.7% (inactive)
O=C(Cc1cscn1)c1ccc(O)cc1O | 564 | -6% (inactive) | -143% (inactive) | 147 | 1.34 | -0.975 | -0.882 | 11.9% (inactive) | -0.544 (inactive) | -5.6e-05 (inactive) | 0.00473 (inactive) | inactive | 8.71% (inactive)
COC(=O)c1ccc(Cn2nnc3c(sc4nc(N5CCOCC5)c5c(c43)CCCC5)c2=O)o1 | 558 | -14.8% (inactive) | -101% (inactive) | 153 | 0.962 | -1.77 | -0.316 | 24.4% (inactive) | -0.275 (inactive) | 2.3e-06 (inactive) | 0.00716 (inactive) | active; weak signal in gallbladder and intestine | -3.46% (inactive)
Cc1ccc(S(=O)(=O)N2CCC(N3CCCCCC3)CC2)cc1 | 449 | -31.4% (inactive) | -231% (inactive) | 163 | 0.833 | -1.65 | 0.596 | 1.04% (inactive) | -0.29 (inactive) | -8.7e-06 (inactive) | 0.0051 (inactive) | inactive | 116% (active)
Cc1ccc(/C=c2\sc3n(c2=O)CN(c2ccc(Br)cc2)CN=3)o1 | 367 | -0.5% (inactive) | -127% (inactive) | 137 | 1.52 | -1.23 | -1.08 | 22.7% (inactive) | -0.389 (inactive) | -1.9e-05 (inactive) | 0.00432 (inactive) | inactive | -6.84% (inactive)
CSc1nc(C)cc(OCCNS(=O)(=O)c2cc(C)ccc2C)n1 | 384 | -16% (inactive) | -21.6% (inactive) | 141 | 0.846 | -0.567 | -1.02 | 12.3% (inactive) | -0.414 (inactive) | -8.3e-05 (inactive) | 0.00593 (inactive) | inactive | 117% (active)
CC(=O)OC12CC3CC(C1)C(=NO)C(C3)C2 | 541 | -10.2% (inactive) | -145% (inactive) | 127 | 1.34 | -0.992 | -0.795 | 33.7% (inactive) | -0.512 (inactive) | -2.1e-05 (inactive) | 0.00472 (inactive) | inactive | 39.2% (inactive)
CC(C)(C)C1=Nn2c(nnc2-c2ccccn2)SC1 | 537 | -5.5% (inactive) | -200% (inactive) | 165 | 1.25 | 0.795 | -0.0968 | -2.47% (inactive) | -0.417 (inactive) | -0.000136 (inactive) | 0.00561 (inactive) | inactive | -9.77% (inactive)
CC(=O)c1c(C)c2c(n1CCN(C)C)CCCC2 | 518 | -10% (inactive) | 17.6% (inactive) | 93.6 | -0.53 | 2.44 | 1.25 | -11.5% (inactive) | -0.521 (inactive) | -1.7e-05 (inactive) | 0.0146 (active) | inactive | -13.1% (inactive)
COC(=O)c1ccc(C(=O)OC)c(NC(=O)c2cc3ccccc3o2)c1 | 641 | -12.1% (inactive) | 15.1% (inactive) | 175 | 2.88 | -0.375 | -1.4 | 6.51% (inactive) | -0.377 (inactive) | -5.2e-05 (inactive) | 0.00547 (inactive) | inactive | -2.3% (inactive)
Cn1c(N2CCOCC2)nc2c1c(=O)n(Cc1ccc(Cl)c(Cl)c1)c(=O)n2C | 616 | -1.9% (inactive) | -39.8% (inactive) | 146 | -0.645 | 0.0379 | -0.103 | 2.46% (inactive) | -0.474 (inactive) | -0.000203 (inactive) | 0.00465 (inactive) | inactive | 24.4% (inactive)
CC1CC(C(F)(F)F)n2ncnc2N1 (stereo unspecified) | 503 | -3.5% (inactive) | -41.5% (inactive) | 134 | -0.241 | 0.0915 | -0.288 | 13.2% (inactive) | -0.523 (inactive) | -4.4e-05 (inactive) | 0.00582 (inactive) | inactive | 39.7% (inactive)
Cc1c(OCc2ccccc2)c(=O)ccn1Cc1ccccc1 | 560 | -7.9% (inactive) | -27.8% (inactive) | 226 | 0.907 | -0.745 | -0.326 | -2.91% (inactive) | -0.379 (inactive) | -2.4e-05 (inactive) | 0.00471 (inactive) | inactive | -5.81% (inactive)
Cn1ncc2nnn(-c3ccccc3)c(=O)c21 | 492 | -0.2% (inactive) | -10.3% (inactive) | 107 | -0.32 | 1.71 | -1.2 | -1.12% (inactive) | -0.497 (inactive) | -0.000269 (inactive) | 0.00475 (inactive) | inactive | -10.6% (inactive)
CC(C)Oc1ccc(Cc2c(O)nc(NCCCN(C)C)[nH]c2=O)cc1 | 383 | -15.2% (inactive) | -285% (inactive) | 152 | -0.061 | -1.61 | -0.785 | -2.07% (inactive) | -0.396 (inactive) | -1e-05 (inactive) | 0.00657 (inactive) | inactive | 26.1% (inactive)
CCN(CC)CCN1C(=O)C(=O)/C(=C(/O)c2ccc(F)cc2)C1c1ccncc1 (stereo unspecified) | 519 | -13.3% (inactive) | -36.8% (inactive) | 110 | 0.315 | 0.605 | -0.561 | -11.5% (inactive) | -0.542 (inactive) | -1e-05 (inactive) | 0.00505 (inactive) | inactive | -7.51% (inactive)
Cc1cc(C)c(C#N)c(SCC(=O)N2CCN(Cc3ccccc3)CC2)n1 | 660 | -29% (inactive) | -68.1% (inactive) | 173 | -1.99 | 0.41 | 1.64 | -7.28% (inactive) | -0.419 (inactive) | -3.2e-05 (inactive) | 0.00644 (inactive) | inactive | 8.58% (inactive)
Cc1cc2c(c(=O)n1CC1CCCO1)C(c1ccc3c(c1)OCO3)C(C#N)=C(N)O2 (stereo unspecified) | 430 | -3.9% (inactive) | -118% (inactive) | 138 | -0.219 | 0.61 | 1.43 | -2.91% (inactive) | -0.369 (inactive) | -4.9e-05 (inactive) | 0.00655 (inactive) | inactive | -9.27% (inactive)
CC(C)Cc1nc(NCCN2CCOCC2)c(C#N)c2c1COC(C)(C)C2 | 572 | 2.6% (inactive) | -114% (inactive) | 192 | -1.39 | 1.03 | 0.72 | -6.86% (inactive) | -0.302 (inactive) | 2.3e-05 (inactive) | 0.00502 (inactive) | inactive | 4.53% (inactive)
Cc1c(CCC#N)c(N2CCCCC2)n2c(nc3ccccc32)c1C#N | 547 | -20.4% (inactive) | -116% (inactive) | 155 | 0.117 | -1.2 | -0.217 | -6.06% (inactive) | -0.341 (inactive) | -2.7e-05 (inactive) | 0.00724 (inactive) | inactive | 4.74% (inactive)
